Test results reported in ChEMBL document CHEMBL1157295, “Polyacylated oligosaccharides from medicinal Mexican morning glory species as antibacterials and inhibitors of multidrug resistance in Staphylococcus aureus” (2006).
Converted amounts (≈) assume the structure as drawn.

Assays:
Type in all cases: functional
[1] = tested on: Mycobacterium tuberculosis; test: Antimicrobial activity against Mycobacterium tuberculosis
Staphylococcus aureus [2] = test: Antimicrobial activity against epidemic methicillin-resistant Staphylococcus aureus 15 by standard microdilution method
Method in brief: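 Broth microdilution following NCCLS guidelines, at least in duplicate, against EMRSA-15 (mecA) precultured on nutrient agar. Medium was cation-adjusted Mueller-Hinton broth with 20 mg/L Ca2+ and 10 mg/L Mg2+. Inoculum was 5 × 10^5 cfu in 0.9% saline, set against a McFarland standard. Compounds were dissolved in DMSO (final ≤3.125% v/v) and tested at 1–512 µg/mL in 2-fold series. MIC was the lowest concentration with no visible growth.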

Staphylococcus aureus [3] = test: Antimicrobial activity against TetK multidrug efflux pump possessing Staphylococcus aureus XU-212 by standard microdilution method
Method in brief: (§1)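 Broth microdilution per NCCLS guidelines, at least in duplicate, in cation-adjusted Mueller-Hinton broth (20 mg/L Ca2+, 10 mg/L Mg2+). Strains were grown first on nutrient agar. Inoculum of 5 × 10^5 cfu was set in 0.9% saline against a McFarland standard. Compounds were dissolved in DMSO and given as 2-fold serial dilutions, final 1–512 µg/mL, with at most 3.125% v/v DMSO. MIC is the lowest concentration showing no visible growth.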

Staphylococcus aureus [4] = test: Antimicrobial activity against Staphylococcus aureus ATCC 25923 by standard microdilution method; method in brief: as §1
Staphylococcus aureus [5] = test: Antimicrobial activity against Staphylococcus aureus ATCC 6538

SMILES	MIC [1]	MIC (Staphylococcus aureus [2])	MIC (Staphylococcus aureus [3])	MIC (Staphylococcus aureus [4])	MIC (Staphylococcus aureus [5])
CCCCC[C@H]1CCCCCCCCCC(=O)OC[C@H]2O[C@@H](O[C@H]3[C@H](O1)O[C@H](C)[C@H](O)[C@@H]3O)[C@H](O[C@@H]1O[C@@H](C)[C@H](OC(=O)[C@@H](C)CC)[C@@H](O[C@@H]3O[C@@H](C)[C@H](O)[C@@H](O)[C@H]3O)[C@H]1OC(=O)[C@@H](C)CC)[C@@H](O)[C@@H]2O [TRICOLORIN D]	16 mg/L (≈ 15.6 µM)	32 mg/L (≈ 31.3 µM)	32 mg/L (≈ 31.3 µM)	16 mg/L (≈ 15.6 µM)	1 mg/L (≈ 0.977 µM)
CCCCC[C@H]1CCCCCCCCCC(=O)O[C@H]2[C@H](O)[C@@H](CO)O[C@@H](O[C@H]3[C@H](O1)O[C@H](C)[C@H](O)[C@@H]3O)[C@@H]2O[C@@H]1O[C@@H](C)[C@H](OC(=O)C(C)C)[C@@H](O[C@@H]2O[C@@H](C)[C@H](O)[C@@H](O)[C@H]2O)[C@H]1OC(=O)[C@@H](C)CC [TRICOLORIN B]	16 mg/L (≈ 15.9 µM)	16 mg/L (≈ 15.9 µM)	16 mg/L (≈ 15.9 µM)	32 mg/L (≈ 31.7 µM)	1 mg/L (≈ 0.991 µM)
CCCCC[C@H]1CCCCCCCCCC(=O)O[C@H]2[C@H](O)[C@@H](CO)O[C@@H](O[C@H]3[C@H](O1)O[C@H](C)[C@@H](O)[C@@H]3O)[C@@H]2O[C@@H]1O[C@@H](C)[C@H](OC(=O)[C@@H](C)CC)[C@@H](O[C@@H]2O[C@@H](C)[C@H](O)[C@@H](O)[C@H]2O)[C@H]1OC(=O)[C@@H](C)CC [TRICOLORIN E]	16 mg/L (≈ 15.6 µM)	8 mg/L (≈ 7.82 µM)	8 mg/L (≈ 7.82 µM)	16 mg/L (≈ 15.6 µM)	1 mg/L (≈ 0.977 µM)
CCCCC[C@H]1CCCCCCCCCC(=O)O[C@H]2[C@H](O)[C@@H](CO)O[C@@H](O[C@H]3[C@H](O1)O[C@H](C)[C@H](O)[C@@H]3O)[C@@H]2O[C@@H]1O[C@@H](C)[C@H](OC(=O)[C@@H](C)CC)[C@@H](O[C@@H]2O[C@@H](C)[C@H](O)[C@@H](O)[C@H]2O)[C@H]1OC(=O)[C@@H](C)CC [TRICOLORIN A]	16 mg/L (≈ 15.6 µM)	4 mg/L (≈ 3.91 µM)	8 mg/L (≈ 7.82 µM)	16 mg/L (≈ 15.6 µM)	1 mg/L (≈ 0.977 µM)
